Measurements as given in ChEMBL document CHEMBL3232993, “Design, synthesis, and structure-activity relationship of a novel series of GluN2C-selective potentiators” (J Med Chem, 2014).
Activity calls are given as the source filed them. The calls are words filed in the database; no cut-off is given here.

Experiments:
[1] = target: T1, Glutamate NMDA receptor; Grin1/Grin2c (Rattus norvegicus) (UniProt P35439+Q00961); assay: Potentiation of rat recombinant GluN1/GluN2C expressed in Xenopus laevis oocytes assessed as increase in glutamate/glycine-induced current response at 30 uM by two-electrode voltage clamp technique relative to control; assay type: cell-based
In short: (§1)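 Two-electrode voltage clamp at −40 mV on Xenopus oocytes coexpressing GluN1 with GluN2A, 2B, 2C or 2D. […] Compounds came from 20 mM DMSO stocks, with 0.05–0.5% final DMSO. Some GluN2A oocytes were injected with K-BAPTA to limit current run-up. Recording solution was pH 7.4, 23 °C.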

[2] = target: T1, Glutamate NMDA receptor; Grin1/Grin2c (Rattus norvegicus); assay: Potentiation of rat recombinant GluN1/GluN2C expressed in Xenopus laevis oocytes assessed as increase in glutamate/glycine-induced current response at 100 uM by two-electrode voltage clamp technique relative to control; assay type: cell-based; in short: as §1
[3] = target: T1, Glutamate NMDA receptor; Grin1/Grin2c (Rattus norvegicus); assay: Agonist activity at rat recombinant GluN1/GluN2C expressed in Xenopus laevis oocytes by two-electrode voltage clamp technique relative to control; assay type: cell-based
[4] = target: T1, Glutamate NMDA receptor; Grin1/Grin2c (Rattus norvegicus); assay: Potentiation of rat recombinant GluN1/GluN2C expressed in Xenopus laevis oocytes assessed as glycine-induced current response at 68 uM by two-electrode voltage clamp technique; assay type: cell-based
[5] = target: T1, Glutamate NMDA receptor; Grin1/Grin2c (Rattus norvegicus); assay: Potentiation of rat recombinant GluN1/GluN2C expressed in Xenopus laevis oocytes assessed as glutamate-induced current response at 68 uM by two-electrode voltage clamp technique; assay type: cell-based
[6] = target: T1, Glutamate NMDA receptor; Grin1/Grin2c (Rattus norvegicus); assay: Effect on rat recombinant GluN1/GluN2C expressed in Xenopus laevis oocytes assessed as reversal potential of glycine/glutamate-induced current response (reference value: -5.1 +/- 0.8 mV); assay type: cell-based
In short: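 Reversal potential of GluN1/GluN2C currents in cRNA-injected Xenopus oocytes by two-electrode voltage clamp. […] Recording solution was Ba²⁺-containing HEPES saline, pH 7.4, 23 °C.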

[7] = target: T1, Glutamate NMDA receptor; Grin1/Grin2c (Rattus norvegicus); assay: Potentiation of rat recombinant GluN1/GluN2C expressed in Xenopus laevis oocytes assessed as glutamte/glycine-induced current response at 20 uM at -40 mV; assay type: cell-based
[8] = target: T1, Glutamate NMDA receptor; Grin1/Grin2c (Rattus norvegicus); assay: Potentiation of rat recombinant GluN1/GluN2C expressed in Xenopus laevis oocytes assessed as glutamte/glycine-induced current response at 20 uM at 30 mV; assay type: cell-based
[9] = organism: Homo sapiens; assay: Potentiation of recombinant kainate receptor (unknown origin)
[10] = organism: Homo sapiens; assay: Potentiation of recombinant GABA receptor (unknown origin)
[11] = organism: Homo sapiens; assay: Potentiation of recombinant glycine receptor (unknown origin)
[12] = organism: Homo sapiens; assay: Potentiation of recombinant serotonin receptor (unknown origin)
[13] = organism: Homo sapiens; assay: Potentiation of recombinant nicotinic receptor (unknown origin)
[14] = organism: Homo sapiens; assay: Potentiation of recombinant purinergic receptor (unknown origin)
[15] = target: Glutamate receptor ionotropic, kainate 2 (Rattus norvegicus) (UniProt P42260); assay: Potentiation of recombinant homomeric GluK2 receptor (rat) at 120 uM relative to control
[16] = target: Glutamate receptor 1 (Rattus norvegicus) (UniProt P19490); assay: Potentiation of recombinant homomeric GluA1 AMPA receptor (rat) at 30 uM relative to control
[17] = target: T2, Glutamate NMDA receptor; Grin1/Grin2a (Rattus norvegicus) (UniProt P35439+Q00959); assay: Potentiation of rat recombinant GluN1/GluN2A expressed in Xenopus laevis oocytes assessed as increase in glutamate/glycine-induced current response at 30 uM by two-electrode voltage clamp technique relative to control; assay type: cell-based; in short: as §1
[18] = target: T3, Glutamate NMDA receptor; Grin1/Grin2b (Rattus norvegicus) (UniProt P35439+Q00960); assay: Potentiation of rat recombinant GluN1/GluN2B expressed in Xenopus laevis oocytes assessed as increase in glutamate/glycine-induced current response at 30 uM by two-electrode voltage clamp technique relative to control; assay type: cell-based; in short: as §1
[19] = target: T4, Ionotropic glutamate receptor NMDA 1/2D (Rattus norvegicus) (UniProt P35439+Q62645); assay: Potentiation of rat recombinant GluN1/GluN2D expressed in Xenopus laevis oocytes assessed as increase in glutamate/glycine-induced current response at 30 uM by two-electrode voltage clamp technique relative to control; assay type: cell-based; in short: as §1
[20] = target: Glutamate NMDA receptor; Grin1/Grin2c (Rattus norvegicus, UniProt P35439+Q00961); assay: Potentiation of rat recombinant GluN1/GluN2C expressed in Xenopus laevis oocytes assessed as increase in glutamate/glycine-induced current response by two-electrode voltage clamp technique relative to control; assay type: cell-based
[21] = target: T2, Glutamate NMDA receptor; Grin1/Grin2a (Rattus norvegicus); assay: Activity at rat recombinant GluN1/GluN2A expressed in Xenopus laevis oocytes assessed as current response at 100 uM relative to control
[22] = target: T3, Glutamate NMDA receptor; Grin1/Grin2b (Rattus norvegicus); assay: Activity at rat recombinant GluN1/GluN2B expressed in Xenopus laevis oocytes assessed as current response at 100 uM relative to control
[23] = target: T4, Ionotropic glutamate receptor NMDA 1/2D (Rattus norvegicus); assay: Activity at rat recombinant GluN1/GluN2D expressed in Xenopus laevis oocytes assessed as current response at 100 uM relative to control
[24] = target: Glutamate NMDA receptor; Grin1/Grin2a (Rattus norvegicus, UniProt P35439+Q00959); assay: Inhibition of rat recombinant GluN1/GluN2A expressed in Xenopus laevis oocytes assessed as reduction in current response; assay type: cell-based
[25] = target: Glutamate NMDA receptor; Grin1/Grin2b (Rattus norvegicus, UniProt P35439+Q00960); assay: Inhibition of rat recombinant GluN1/GluN2B expressed in Xenopus laevis oocytes assessed as reduction in current response; assay type: cell-based
[26] = target: Ionotropic glutamate receptor NMDA 1/2D (Rattus norvegicus, UniProt P35439+Q62645); assay: Inhibition of rat recombinant GluN1/GluN2D expressed in Xenopus laevis oocytes assessed as reduction in current response; assay type: cell-based

Chain of Glutamate receptor ionotropic, kainate 2 (Rattus norvegicus) (P42260 whole entry, looked up): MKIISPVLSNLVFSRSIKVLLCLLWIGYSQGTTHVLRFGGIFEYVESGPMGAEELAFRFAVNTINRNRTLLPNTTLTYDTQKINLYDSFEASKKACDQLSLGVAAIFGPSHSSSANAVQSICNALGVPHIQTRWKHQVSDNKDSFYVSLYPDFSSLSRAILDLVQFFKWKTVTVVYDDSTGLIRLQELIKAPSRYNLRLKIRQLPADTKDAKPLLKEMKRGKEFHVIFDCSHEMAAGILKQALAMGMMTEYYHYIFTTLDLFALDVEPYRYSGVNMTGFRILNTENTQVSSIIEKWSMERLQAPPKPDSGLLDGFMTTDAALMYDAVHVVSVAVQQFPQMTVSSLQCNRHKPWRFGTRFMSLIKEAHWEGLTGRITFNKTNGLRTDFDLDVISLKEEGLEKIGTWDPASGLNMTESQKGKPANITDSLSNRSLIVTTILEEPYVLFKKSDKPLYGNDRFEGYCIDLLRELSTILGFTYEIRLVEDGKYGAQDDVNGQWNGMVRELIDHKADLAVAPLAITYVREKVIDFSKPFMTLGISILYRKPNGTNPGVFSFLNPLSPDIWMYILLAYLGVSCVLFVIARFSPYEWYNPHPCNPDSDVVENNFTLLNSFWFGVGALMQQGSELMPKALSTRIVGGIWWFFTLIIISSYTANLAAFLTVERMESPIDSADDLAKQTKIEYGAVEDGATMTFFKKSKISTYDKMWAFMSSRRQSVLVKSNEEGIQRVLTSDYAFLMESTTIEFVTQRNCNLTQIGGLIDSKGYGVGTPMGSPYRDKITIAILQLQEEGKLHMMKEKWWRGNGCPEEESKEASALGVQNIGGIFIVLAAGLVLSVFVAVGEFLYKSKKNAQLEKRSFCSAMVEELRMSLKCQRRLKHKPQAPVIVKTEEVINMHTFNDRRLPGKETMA
Chain of Glutamate receptor 1 (Rattus norvegicus) (P19490 whole entry, looked up): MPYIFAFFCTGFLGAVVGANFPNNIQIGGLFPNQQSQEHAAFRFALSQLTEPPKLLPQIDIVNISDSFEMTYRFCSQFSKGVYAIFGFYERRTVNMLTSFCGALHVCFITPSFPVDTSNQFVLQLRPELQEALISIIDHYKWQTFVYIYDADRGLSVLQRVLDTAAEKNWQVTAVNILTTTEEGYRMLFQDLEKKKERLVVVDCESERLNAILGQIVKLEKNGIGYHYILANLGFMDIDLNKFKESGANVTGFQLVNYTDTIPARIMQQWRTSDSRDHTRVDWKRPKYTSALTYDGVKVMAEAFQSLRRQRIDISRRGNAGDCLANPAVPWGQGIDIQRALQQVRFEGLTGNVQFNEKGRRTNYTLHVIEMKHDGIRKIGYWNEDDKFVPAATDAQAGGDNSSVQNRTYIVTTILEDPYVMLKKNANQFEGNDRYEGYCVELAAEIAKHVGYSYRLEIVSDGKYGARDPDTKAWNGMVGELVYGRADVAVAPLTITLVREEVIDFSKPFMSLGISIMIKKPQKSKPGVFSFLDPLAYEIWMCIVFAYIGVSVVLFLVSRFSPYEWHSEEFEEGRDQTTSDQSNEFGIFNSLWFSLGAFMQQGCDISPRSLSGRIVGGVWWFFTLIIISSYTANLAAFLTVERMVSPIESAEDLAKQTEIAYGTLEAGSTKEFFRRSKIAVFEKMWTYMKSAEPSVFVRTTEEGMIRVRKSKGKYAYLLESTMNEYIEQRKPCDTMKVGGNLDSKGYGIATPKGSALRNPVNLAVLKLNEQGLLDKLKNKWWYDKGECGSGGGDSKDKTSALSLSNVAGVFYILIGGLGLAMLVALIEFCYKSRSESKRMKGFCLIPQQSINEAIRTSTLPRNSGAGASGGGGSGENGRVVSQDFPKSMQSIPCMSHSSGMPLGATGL

SMILES | Activity [1] | max activation [1] | Activity [17] | Activity [18] | Activity [19] | EC50 [20] | other results
COC(=O)c1ccc(C2C(C(C)=O)=C(O)C(=O)N2CCc2c[nH]c3ccccc23)cc1 (stereo not drawn) | 196% | 275% | – | – | – | – | max activation [2]: 238%; Activity [3]: inactive; Activity [4]: inactive; Activity [5]: inactive; Activity [6]: -5 mV; Activity [7]: 202%; Activity [8]: 180%; Activity [9]: inactive; Activity [10]: inactive; Activity [11]: inactive; Activity [12]: inactive; Activity [13]: inactive; Activity [14]: inactive; Activity [15]: 95%; Activity [16]: 97%
COC(=O)c1ccc(C2C(C(=O)C(C)C)=C(O)C(=O)N2CCc2c[nH]c3ccccc23)cc1 (stereo not drawn) | – | – | 95% | 87% | 89% | 61 µM | max activation [2]: 119%
COC(=O)c1ccc(C2C(C(=O)c3ccccc3)=C(O)C(=O)N2CCc2c[nH]c3ccccc23)cc1 (stereo not drawn) | 143% | 161% | 116% | 85% | 79% | 17 µM | –
C=CC(=O)OC1=C(C(C)=O)C(c2ccc(C(=O)OC)cc2)N(CCc2c(C)[nH]c3ccccc23)C1=O (stereo not drawn) | 125% | 208% | 106% | 104% | 100% | 105 µM | –
COC(=O)c1ccc(C2C(C(C)=O)=C(O)C(=O)N2CCc2c[nH]c3c(C)cccc23)cc1 (stereo not drawn) | 121% | 139% | 98% | 81% | 92% | 25 µM | –
COC(=O)c1ccc(C2C(C(C)=O)=C(O)C(=O)N2CCc2c[nH]c3ccccc23)c(O)c1 (stereo not drawn) | 173% | 202% | 107% | 86% | 88% | 15 µM | –
CCOC(=O)c1ccc(C2C(C(C)=O)=C(O)C(=O)N2CCc2c[nH]c3ccccc23)cc1 (stereo not drawn) | 201% | 237% | 104% | 83% | 91% | 15 µM | –
CCOC(=O)c1ccc(C2C(C(=O)c3ccncc3)=C(O)C(=O)N2CCc2c[nH]c3ccccc23)cc1 (stereo not drawn) | 223% | 245% | 109% | 91% | 86% | 9.7 µM | –
COC(=O)c1ccc(C2C(C(C)=O)=C(O)C(=O)N2CCc2c[nH]c3ccccc23)c(C)c1 (stereo not drawn) | 129% | 165% | 101% | 95% | 85% | 35 µM | –
COC(=O)c1ccc(C2C(C(=O)c3cccc(O)c3)=C(O)C(=O)N2CCc2c[nH]c3ccccc23)cc1 (stereo not drawn) | 169% | 176% | 89% | 65% | 69% | 7 µM | residual activity [21]: 76%; residual activity [22]: 42%; residual activity [23]: 48%
COC(=O)c1ccc(C2C(C(C)=O)=C(O)C(=O)N2CCc2c[nH]c3ccccc23)c(F)c1 (stereo not drawn) | 123% | 155% | 93% | 96% | 91% | 37 µM | –
COC(=O)c1ccc(C2C(C(C)=O)=C(O)C(=O)N2CCc2c[nH]c3ccccc23)cc1O (stereo not drawn) | 123% | 151% | 81% | 79% | 90% | 29 µM | –
COC(=O)c1ccc(C2C(C(=O)c3ccncc3)=C(O)C(=O)N2CCc2cccc3ccccc23)cc1 (stereo not drawn) | 34% | – | 44% | 20% | 18% | – | IC50 [24]: 18 µM; IC50 [25]: 7.2 µM; IC50 [26]: 5.7 µM
COC(=O)c1ccc(C2C(C(=O)c3cccnc3)=C(O)C(=O)N2CCc2c(C)[nH]c3ccccc23)cc1 (stereo not drawn) | 174% | 204% | 82% | 77% | 82% | 13 µM | –
COC(=O)c1ccc(C2C(C(=O)c3cccnc3)=C(O)C(=O)N2CCc2c[nH]c3cc(Cl)ccc23)cc1 (stereo not drawn) | 170% | 204% | 93% | 66% | 86% | 8.5 µM | –
CCOC(=O)c1ccc(C2C(C(C)=O)=C(O)C(=O)N2CCc2c(C)[nH]c3ccccc23)cc1 (stereo not drawn) | 220% | 265% | 108% | 99% | 85% | 13 µM | –
CCOC(=O)c1ccc(C2C(C(=O)c3cccnc3)=C(O)C(=O)N2CCc2c[nH]c3ccccc23)cc1 (stereo not drawn) | 201% | 207% | 97% | 71% | 83% | 8.2 µM | –
COC(=O)c1ccc(C2C(C(=O)c3cccnc3)=C(O)C(=O)N2CCc2c[nH]c3cc(C)ccc23)cc1 (stereo not drawn) | 219% | 218% | 103% | 82% | 86% | 4.3 µM | –
COC(=O)c1ccc(C2C(C(=O)c3cccnc3)=C(O)C(=O)N2CCc2c[nH]c3ccccc23)cc1 (stereo not drawn) | 180% | 201% | 97% | 76% | 78% | 12 µM | –
COC(=O)c1ccc(C2C(C(C)=O)=C(O)C(=O)N2CCc2c[nH]c3ccccc23)c(Cl)c1 (stereo not drawn) | 139% | 191% | 103% | 87% | 90% | 36 µM | –
COC(=O)c1ccc(C2C(C(=O)c3cccnc3)=C(O)C(=O)N2CCc2c[nH]c3c(F)cccc23)cc1 (stereo not drawn) | 161% | 191% | 105% | 84% | 86% | 18 µM | –
COC(=O)c1ccc(C2C(C(=O)c3cccc(Cl)c3)=C(O)C(=O)N2CCc2c[nH]c3ccccc23)cc1 (stereo not drawn) | 145% | 145% | 107% | 83% | 83% | 8.7 µM | –
COC(=O)c1ccc(C2C(C(=O)c3cccc(C)c3)=C(O)C(=O)N2CCc2c[nH]c3ccccc23)cc1 (stereo not drawn) | 122% | 131% | 97% | 90% | 84% | 16 µM | –
COC(=O)c1ccc(C2C(C(=O)c3cccnc3)=C(O)C(=O)N2CCc2c[nH]c3c(Cl)cccc23)cc1 (stereo not drawn) | 127% | 128% | 90% | 85% | 78% | 7 µM | –
